{"source": "ChEMBL document CHEMBL4665779", "about": "“Novel 2-Substituted 3-Hydroxy-1,6-dimethylpyridin-4(1H)-ones as Dual-Acting Biofilm Inhibitors of Pseudomonas aeruginosa” (J Med Chem, 2020)", "key": {"Pseudomonas aeruginosa [1]": {"test_system": "Pseudomonas aeruginosa", "test": "Inhibition of biofilm formation in multidrug resistant Pseudomonas aeruginosa 1167 at 20 uM relative to control", "type": "functional"}, "Pseudomonas aeruginosa [2]": {"test_system": "Pseudomonas aeruginosa", "test": "Inhibition of biofilm formation in multidrug resistant Pseudomonas aeruginosa FB at 5 uM relative to control", "type": "functional"}, "[3]": {"test": "Metal chelating activity assessed as negative logarithm of total free ferric ion concentration in a solution under biological conditions", "outline": "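Fluorescence competition with CP645 (6 μM), quenched by Fe-NTA (2 μM) for 30 min before compound (60 μM) was added in Chelex-treated MOPS. Fluorescence was read after 48 h, with DFP as reference. pFe(III) was calculated from relative fluorescence as % = 11.743 pFe(III) − 169. Mean of three determinations.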"}, "Pseudomonas aeruginosa [4]": {"test_system": "Pseudomonas aeruginosa", "test": "Antibiofilm activity against Pseudomonas aeruginosa PAO1 assessed as reduction in biofilm mass at 1.25 uM after 24 hrs by microtiter plate assay relative to control", "type": "functional", "design": "scale not given: the % may be the effect or the level left", "outline": "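PAO1 (OD600 0.05) was cultured in ABTGC medium at 37 °C for 24 h with compound (1.25–20 μM for the dose series). Wells were PBS-washed three times, methanol-fixed for 30 min, air-dried, and stained with 0.1% crystal violet for 30 min. Stain was solubilized in 33% acetic acid and read at 570 nm. Compound stocks were […]. Run in triplicate.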"}, "Pseudomonas aeruginosa [5]": {"test_system": "Pseudomonas aeruginosa", "test": "Inhibition of biofilm formation in multidrug resistant Pseudomonas aeruginosa 1129 at 10 uM relative to control", "type": "functional"}, "Pseudomonas aeruginosa [6]": {"test_system": "Pseudomonas aeruginosa", "test": "Binding affinity to […] overexpressed in Pseudomonas aeruginosa PAO1 assessed as inhibition of biofilm formation at 1.25 to 20 uM", "conditions": "dose microM 1.25-20"}, "Pseudomonas aeruginosa [7]": {"test_system": "Pseudomonas aeruginosa", "test": "Antibacterial activity against Pseudomonas aeruginosa infected in African green monkey Vero cells assessed as cell survival at 20 uM pretreated for 24 hrs followed by cell addition and measured 4 hrs post-infection by MTT assay (reference value: 41.5%)", "type": "functional", "conditions": "time 28 hrs"}, "[8]": {"target": "3-(3-hydroxydecanoyloxy)decanoate synthase (Pseudomonas aeruginosa (strain ATCC 15692 / PAO1 / 1C / PRS 101 / LMG12228)) (UniProt Q51559)", "test": "Inhibition of rhlA fluorescence in Pseudomonas aeruginosa PAO1 transfected with GFP by measuring fluorescence intensity every 15 mins for 12 hrs by microtiter plate reader assay", "conditions": "dose microM 1.25-20, time 12.0 hrs", "outline": "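PAO1-gfp, PAO1-lasB-gfp, PAO1-rhlA-gfp or PAO1-pqsA-gfp reporters were grown overnight in LB, then diluted in ABTGC medium to OD600 0.02, with compound at 1.25–20 μM. Controls were 0.1% DMSO and a blank. OD600 and GFP fluorescence (ex 485/em 535 nm) were read every 15 min for at least 12 h at 37 °C; triplicate.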"}, "L02": {"test_system": "L02", "test": "Cytotoxicity against human L02 cells assessed as reduction in cell viability up to 50 uM after 16 hrs by MTT assay", "type": "cell-based", "conditions": "l02, 16 h", "outline": "(§1)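 Vero or LO2 cells were seeded at 5000–15000 cells/well for 16 h, PBS-washed, then exposed to compound in DMEM at 37 °C and 5% CO2 for 16 h. MTT (20 μL of 5 mg/mL) was added for 3 h, and formazan was dissolved in DMSO and read at 570 nm. Triplicate; mean ± SD.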"}, "[9]": {"test_system": "Pseudomonas aeruginosa PAO1", "test": "Induction of iron chelation in Pseudomonas aeruginosa PAO1 assessed as increase in intracellular pyoverdin level at 1.25 to 20 uM in presence of 50 uM FeCl3 by fluorescence microplate reader assay", "type": "cell-based", "conditions": "dose microM 1.25-20", "outline": "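PAO1 overnight LB culture was diluted in ABTGC medium to OD600 0.02 ([…]), with compound at 0–20 μM, in medium containing 10 or 50 μM FeCl3. Plates were kept at 37 °C in a plate reader recording OD600, pyoverdine fluorescence (ex 400/em 447 nm) and pyochelin fluorescence (ex 350/em 430 nm). Triplicate.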"}, "Vero": {"test_system": "Vero", "test": "Cytotoxicity against African green monkey Vero cells assessed as reduction in cell viability up to 50 uM after 16 hrs by MTT assay", "type": "cell-based", "conditions": "chlorocebus sabaeus", "outline": "as §1"}, "[10]": {"test_system": "Pseudomonas aeruginosa PAO1", "test": "Inhibition of quorum sensing system las in Pseudomonas aeruginosa PAO1 assessed as reduction in elastase production at 1.25 to 20 uM after 24 hrs by BODIPY fluorophore based fluorescence assay", "conditions": "dose microM 1.25-20, time 24.0 hrs", "outline": "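PAO1 in LB at OD600 0.01 was incubated with compound (0–20 μM) for 24 h at 37 °C with shaking. The centrifuged supernatant was mixed with BODIPY FL-labelled DQ elastin substrate. Fluorescence (ex 490/em 520 nm) was read every 10 min for 5 h.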"}, "Pseudomonas aeruginosa [11]": {"test_system": "Pseudomonas aeruginosa", "test": "Inhibition of biofilm formation in multidrug resistant Pseudomonas aeruginosa FB at 10 uM relative to control", "type": "functional"}, "Pseudomonas aeruginosa [12]": {"test_system": "Pseudomonas aeruginosa", "test": "Inhibition of biofilm formation in multidrug resistant Pseudomonas aeruginosa 1167 at 5 uM relative to control", "type": "functional"}, "[13]": {"test": "Metal chelating activity assessed as negative logarithm of total free ferric ion concentration in a solution at 60 uM measured after 48 hrs in presence of CP645 probe and Fe-NTA by fluorescence spectrophotometry analysis"}, "Pseudomonas aeruginosa [14]": {"test_system": "Pseudomonas aeruginosa", "test": "Inhibition of biofilm formation in multidrug resistant Pseudomonas aeruginosa 1167 at 1.25 uM relative to control", "type": "functional"}, "Pseudomonas aeruginosa [15]": {"test_system": "Pseudomonas aeruginosa", "test": "Antibiofilm activity against Pseudomonas aeruginosa PAO1 assessed as inhibition of biofilm formation after 24 hrs by SYTO 9/propidium iodide staining based confocal microscopic analysis", "type": "functional, organism-based", "conditions": "dose microM 1.25-20, time 24.0 hrs", "outline": "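Biofilms were grown as in the crystal violet assay but on glass-bottom wells, with compound at 1.25–20 μM for 24 h at 37 °C against an untreated control. Wells were rinsed three times with PBS and stained for 15 min in the dark with 1 μM SYTO 9 and 10 μM propidium iodide. Confocal imaging used a 63× oil objective; triplicate.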"}, "Pseudomonas aeruginosa [16]": {"test_system": "Pseudomonas aeruginosa", "test": "Inhibition of biofilm formation in multidrug resistant Pseudomonas aeruginosa 1129 at 5 uM relative to control", "type": "functional"}, "Pseudomonas aeruginosa [17]": {"test_system": "Pseudomonas aeruginosa", "test": "Inhibition of biofilm formation in multidrug resistant Pseudomonas aeruginosa 1167 at 2.5 uM relative to control", "type": "functional"}, "Pseudomonas aeruginosa [18]": {"test_system": "Pseudomonas aeruginosa", "test": "Inhibition of biofilm formation in multidrug resistant Pseudomonas aeruginosa FB at 2.5 uM relative to control", "type": "functional"}, "[19]": {"test_system": "Pseudomonas aeruginosa PAO1", "test": "Inhibition of quorum sensing system rhl in Pseudomonas aeruginosa PAO1 assessed as reduction in rhamnolipid production by orcinol assay", "conditions": "dose microM 1.25-20", "outline": "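An overnight culture was diluted 1:100 into a defined minimal medium (0.6% glycerol, 25 μM FeSO4) with compound at 1.25–20 μM and grown 24 h at 37 °C with shaking. Supernatant was ether-extracted twice, dried, resuspended in water, and reacted with 0.19% orcinol in 50% H2SO4 at 80 °C for 30 min. A421 was read and normalized to OD600.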"}, "[20]": {"test": "Growth inhibition of Pseudomonas aeruginosa PAO1 at 512 uM by CLSI-based broth microdilution method", "outline": "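Broth microdilution following CLSI standards: two-fold serial dilutions were made in Mueller-Hinton broth and inoculated with P. aeruginosa to a final OD600 of 0.05. The top final concentration is printed as […].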"}}, "note": "Activity calls are given as the source filed them. No cut-off for these calls is given here."}
{"smiles": "CCCCCCC(=O)NCc1c(O)c(=O)cc(C)n1C", "values": [{"measurement": "inhibition at 20 µM", "setting": "Pseudomonas aeruginosa [1]", "value": 51.4, "unit": "%"}, {"measurement": "inhibition at 5 µM", "setting": "Pseudomonas aeruginosa [2]", "value": 3.57, "unit": "%"}, {"measurement": "pFe3+", "setting": "[3]", "value": 20.6}, {"measurement": "Activity", "setting": "Pseudomonas aeruginosa [4]", "value": ">25", "unit": "%"}, {"measurement": "inhibition at 10 µM", "setting": "Pseudomonas aeruginosa [5]", "value": 30.4, "unit": "%"}, {"measurement": "inhibition", "setting": "Pseudomonas aeruginosa [6]", "value": "Active"}, {"measurement": "survival at 20 µM", "setting": "Pseudomonas aeruginosa [7]", "value": 96.4, "unit": "%"}, {"measurement": "inhibition", "setting": "[8]", "value": "Dose-dependent effect"}, {"measurement": "Activity", "setting": "L02", "value": "Non-Toxic"}, {"measurement": "Activity", "setting": "[9]", "value": "inactive"}, {"measurement": "Activity", "setting": "Vero", "value": "Non-Toxic"}, {"measurement": "inhibition", "setting": "[10]", "value": "Active"}, {"measurement": "inhibition at 10 µM", "setting": "Pseudomonas aeruginosa [11]", "value": 18.4, "unit": "%"}, {"measurement": "inhibition at 5 µM", "setting": "Pseudomonas aeruginosa [12]", "value": 43.7, "unit": "%"}, {"measurement": "pFe3+", "setting": "[13]", "value": 22}, {"measurement": "inhibition at 1.25 µM", "setting": "Pseudomonas aeruginosa [14]", "value": 34.5, "unit": "%"}, {"measurement": "Activity", "setting": "Pseudomonas aeruginosa [15]", "value": "Dose-dependent effect"}, {"measurement": "inhibition at 5 µM", "setting": "Pseudomonas aeruginosa [16]", "value": 30.6, "unit": "%"}, {"measurement": "inhibition at 2.5 µM", "setting": "Pseudomonas aeruginosa [17]", "value": 34.6, "unit": "%"}, {"measurement": "inhibition at 2.5 µM", "setting": "Pseudomonas aeruginosa [18]", "value": -8.67, "unit": "%"}, {"measurement": "inhibition", "setting": "[19]", "value": "Dose-dependent effect"}, {"measurement": "growth inhibition (GI)", "setting": "[20]", "value": "Non-Toxic"}]}
